Screening data from PubChem BioAssay.
PRMT1 inh = PRMT1 (human) inhibition, primary screen; inhibition, % at 2.79 µM; 370,000 compounds, 1.3% hits; recombinant PRMT1, activity-based probe fluorescence polarization; Q99873;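 active = inhibition above about 21% made by adding two undisclosed values, limit read from the data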
Target sequence (Q99873 whole entry, looked up): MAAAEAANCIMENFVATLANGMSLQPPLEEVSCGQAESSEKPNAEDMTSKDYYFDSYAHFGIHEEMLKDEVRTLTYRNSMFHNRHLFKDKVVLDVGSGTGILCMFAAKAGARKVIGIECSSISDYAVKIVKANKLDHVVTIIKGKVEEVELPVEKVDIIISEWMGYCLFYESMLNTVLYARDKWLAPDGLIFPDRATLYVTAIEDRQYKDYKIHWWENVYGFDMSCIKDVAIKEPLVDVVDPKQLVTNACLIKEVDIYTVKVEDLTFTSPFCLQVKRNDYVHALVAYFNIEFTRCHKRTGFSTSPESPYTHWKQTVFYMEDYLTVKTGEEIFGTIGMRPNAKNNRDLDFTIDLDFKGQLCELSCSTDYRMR
HTRA1 inhibitor = inhibitors of human serine peptidase HTRA1. AID 504803. recombinant HTRA1, FP-rhodamine activity-based probe, fluorescence polarization. Q92743. 340,000 compounds, 0.5% hits. inhibition, % at 5.96 µM; in the data active = inhibition above about 36%;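 note: 0% = enzyme with DMSO and 100% = wells lacking enzyme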
DAGLB inhibitor = blocks human DAGLB lipase activity | Q8NCG7 | HEK293T DAGLB membrane lysate, EnzChek fluorogenic substrate | inhibition, % at 5.17 µM | 340,000 compounds, 0.059% hits; in the data active = inhibition above about 34%;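 note: 0% = enzyme with vehicle and 100% = wells lacking enzyme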
ABHD4 inh = inhibitors of mouse ABHD4; Q8VD66; purified mABHD4, FP-Rh probe fluorescence polarization; inhibition, % at 8.92 µM; 370,000 compounds, 0.54% hits; AID 720543;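 active = inhibition exceeding the mean over every tested compound plus 3 SD, cut at about 30% in these data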;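 note: 0% = plate median of compound wells and 100% = S159A mutant with DMSO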
Target sequence (Q8VD66 whole entry, looked up): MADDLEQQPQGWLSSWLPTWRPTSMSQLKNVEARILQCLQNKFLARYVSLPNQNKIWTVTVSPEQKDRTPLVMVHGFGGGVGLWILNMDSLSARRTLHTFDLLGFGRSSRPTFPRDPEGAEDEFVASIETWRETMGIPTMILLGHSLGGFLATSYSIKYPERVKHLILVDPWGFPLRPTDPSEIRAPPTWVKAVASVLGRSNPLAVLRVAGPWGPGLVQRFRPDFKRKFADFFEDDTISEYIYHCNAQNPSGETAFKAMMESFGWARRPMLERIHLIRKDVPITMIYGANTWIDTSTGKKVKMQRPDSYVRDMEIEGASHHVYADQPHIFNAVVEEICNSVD
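assay system = mABHD4 protein | compound dosing = single nominal dose of 8.92 µM, 0.89% DMSO final | read-out basis = percent inhibition of probe binding, normalized to plate controls | schedule = Enzyme–compound pre-incubation 45 min, then probe 60 min, both 25 °C | detection = fluorescence polarization, excitation 525 nm, emission 598 nm, BODIPY TMR filters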
LEDGF integ inh = blocks HIV-1 LEDGF/p75-dependent DNA integration; 370,000 compounds, 0.64% hits; AID 743269; inhibition, % at 3.7 µM; TR-FRET IN-LEDGF/p75 DNA integration, Eu/Cy5;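 active = inhibition above the screen-wide mean plus 3 SD, cut at about 13% in these data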;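 note: signal is the Cy5 over europium emission ratio at 671 and 618 nm; 0% = plate median of compound wells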
rCAG RNA binder = binds r(CAG) RNA repeats. 370,000 compounds, 1.3% hits. r(CAG) RNA repeat, TO-PRO-1 dye displacement fluorescence. AID 651821. inhibition, % at 3 µM;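 active = inhibition above the plate cutoff, the mean of all test compounds on that plate plus 3 SD, cut at about 35% in these data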;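 note: 0% = DMSO alone and 100% = 100 µM mitoxantrone as full dye displacement; higher means more dye released from RNA so lower well fluorescence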
mABHD4 conf = ABHD4 (mouse) inhibition, FP confirmation; shares compounds with ABHD4 inh; inhibition, % at 8.92 µM; 1,800 compounds, 55% hits; purified mABHD4, FP-Rh probe fluorescence polarization;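 active = mean inhibition across replicates above the hit cutoff set in the primary screen, cut at about 30% in these data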;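 note: 0% = wild-type ABHD4 with DMSO and 100% = catalytically dead S159A mutant with DMSO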
* hit, by the source's call; / = no result given. An excerpt weighted towards active compounds, which were near 3.2% of everything screened.

SMILES | PRMT1 inh | HTRA1 inhibitor | DAGLB inhibitor | ABHD4 inh | LEDGF integ inh | rCAG RNA binder | mABHD4 conf
COc1ccc2nc(Nc3ccc4c(c3)OCO4)sc2c1 | 0.4 | 10.3 | 3.0 | 15.0 | 1.6 | 10.4 | /
CCc1ccc2[nH]c(O)c(N=NC3=NC(=O)CS3)c2c1 | 7.3 | 11.2 | 8.4 | 30.5* | -3.0 | 10.4 | 40.8*
COC(=O)CSc1nc(SCc2ccc(C)cc2)nc2c1CCCC2 | -1.1 | -20.8 | -20.6 | -6.0 | 1.1 | 2.4 | /
Nc1[nH]c(C(=O)c2ccccc2)c(-c2ccc(Cl)cc2)c1C(=O)NCCc1c[nH]c2ccccc12 | 3.2 | / | / | 30.6* | -3.6 | 11.3 | 22.7
COc1ccc(-c2nnc(SCC(=O)N3CCOCC3)n2C)cc1OC | 4.0 | -4.6 | -0.9 | -5.6 | 4.6 | -2.9 | /
Cc1c(C#N)c(O)[nH]c(=O)c1N=Nc1ccc(S(N)(=O)=O)cc1 | -1.0 | 9.0 | 3.0 | 38.5* | 6.0 | 19.5 | 46.6*
CCOC(=O)Cn1cc(CN2C(C(=O)OC)CN(Cc3ccc(OC)cc3)CCS2(=O)=O)nn1 (configuration not stated) | -5.9 | / | / | 2.1 | 1.9 | -0.1 | /
CC(C)=N/N=C1/NC(=O)C(c2ccccc2)S1 (configuration not stated) | -0.6 | -4.8 | 3.2 | -3.4 | 4.2 | 22.9 | /
c1cc(-c2ccoc2)n2ccnc2c1 | 20.7 | / | / | 50.0* | 11.3 | 4.5 | 13.6
CCN(CC)c1ccc2cc(C(N)=O)c(=N)oc2c1 | -7.5 | / | / | 8.9 | -4.2 | -6.0 | /
COc1ccc(-c2nn(-c3ccccc3)cc2C(=O)N2c3ccc(C)cc3C3CN(C)CCC32)cc1 (configuration not stated) | -2.4 | -15.8 | 1.4 | 1.9 | 2.2 | -1.9 | /
COc1cc(/C=C2/C(=N)N3OC(C)=CC3=NC2=O)ccc1OCCOc1ccc(C)cc1 | -3.2 | 0.5 | -3.5 | -5.3 | -0.2 | 1.2 | /
O=C(NNC1CC(c2ccccc2)=NN1C(=O)c1ccccc1)c1ccccc1 (configuration not stated) | 0.3 | -1.5 | 3.2 | -2.0 | 0.9 | -1.4 | /
CCC(C)N=Cc1c(NCc2ccco2)nc2c(C)cccn2c1=O (configuration not stated) | -3.5 | 1.1 | -4.7 | 4.7 | 2.1 | 5.5 | /
CC(C)(C)OC(=O)N1Cc2cc3ccccc3nc2C1 | -3.0 | 0.8 | -6.6 | -6.5 | -0.8 | -0.5 | /
COc1ccccc1C/C(N)=N/OC(=O)COc1ccccc1C | -2.4 | -4.0 | -6.7 | -6.0 | 2.4 | -4.8 | /
CC(C)c1ccc(Nc2ccc(C(=O)O)cc2[N+](=O)[O-])cc1 | -0.1 | -0.8 | 19.4 | 60.8* | -1.3 | 21.1 | 69.0*
COC(=O)C1=CN(c2ccc(Oc3ccccc3)cc2)C(N)=C(C#N)C1c1cccc(OC)c1OC (configuration not stated) | 8.5 | / | / | -8.9 | -0.7 | 5.0 | /
CCC(C)(C)c1ccc(OCCCC[n+]2ccc(C)cc2)c(C(C)(C)CC)c1 | 2.6 | / | / | 33.3* | 1.0 | 5.4 | 49.8*
CCc1cc(C(=O)Nc2cc(S(=O)(=O)N3CCOCC3)ccc2N2CCN(CC)CC2)sc1C | 0.2 | -3.4 | 2.5 | 0.9 | 0.5 | -5.4 | /
Cc1cc2ccccc2n1CCNC(=O)Cc1cccc2ccccc12 | 0.7 | 36.1 | -59.3 | 45.8* | 4.1 | 10.8 | -18.5
COc1ccc(C)cc1Nc1ccc(C(=O)O)cc1[N+](=O)[O-] | -2.2 | 6.0 | 13.4 | 5.9 | 1.7 | -1.5 | /
CCN(CC)c1ccc(Nc2nc(-c3cccnc3)cs2)cc1 | 6.3 | 35.0 | 2.6 | 29.7* | -3.2 | 1.5 | 35.1*
CON(C)C(=O)/C=C/c1ccc([B-](F)(F)F)cc1 | 0.1 | 2.4 | 2.6 | 41.5* | 0.0 | 0.9 | 46.9*
O=C(O)c1cn(-c2ccccc2)c(=O)c2ccccc12 | 2.1 | -2.8 | 0.2 | -0.7 | 0.8 | -2.9 | /
SMILES | PRMT1 inh | HTRA1 inhibitor | DAGLB inhibitor | ABHD4 inh | LEDGF integ inh | rCAG RNA binder | mABHD4 conf
N#C/C(=C/C1=C(N2CCOCC2)C(=C/c2ccc(Cl)cc2Cl)/CC1)C(=O)Nc1ccccc1F | 2.5 | -5.4 | 0.9 | 40.0* | -4.3 | 3.5 | -19.0
Oc1ccc2ccccc2c1N=Nc1ccccn1 | 3.0 | 14.1 | 28.1 | 49.9* | 4.7 | 8.3 | 53.2*
COCC(C)N1CC(O)=C(c2nc(-c3ccc(Cl)cc3)cs2)C1=N (configuration not stated) | 1.3 | 8.3 | 1.7 | 31.7* | 1.4 | 5.6 | 28.6
O=c1c2sccc2[nH]c(=S)n1-c1ccccc1 | -2.5 | 3.8 | 0.8 | 1.1 | -3.0 | -3.2 | /
Nc1nc(N)c2cc(CNc3ccc(Cl)c(Cl)c3)ccc2n1 | 2.6 | -6.3 | 3.5 | 37.5* | -2.2 | 28.5 | 35.7*
F[B-](F)(F)c1cnc2ccccc2c1 | -2.1 | 7.4 | -1.6 | 31.1* | -1.5 | 2.2 | 23.0
O=C(NCc1ccccn1)c1ccc(NC(=O)c2ccco2)cc1 | -2.4 | 8.8 | -1.0 | -3.0 | -0.2 | 0.3 | /
CC(=NNc1nc2ccccc2s1)c1ncccn1 | 4.0 | 15.6 | 1.8 | 34.9* | 3.1 | 1.0 | 26.6
COc1ccc(NC(=O)c2ccccc2NC(=O)NC2CCCCC2)cc1 | -1.9 | -8.0 | -1.9 | 46.8* | 2.0 | -2.3 | -6.8
Cc1cc(C(C)(C)CC(C)(C)C)ccc1OCCOCC[N+](C)(C)Cc1ccccc1 | -0.2 | 24.6 | 3.8 | 35.7* | -0.5 | 9.6 | 45.4*
Cc1cc(N2CCN(C(=O)Oc3ccc(C(F)(F)F)cc3)CC2)c2ccccc2n1 | 4.4 | / | / | 53.5* | 1.0 | 2.0 | 23.4
C[C@@H]1C=CCCO[C@]12C(=O)N(CC1CC1)c1cccc(Br)c12 | -4.4 | / | / | 39.7* | 1.8 | -1.6 | 40.0*
O=C(Nc1ccc(Cl)cc1)Nc1ccccc1C(=O)O | -0.8 | -9.9 | 6.8 | -3.4 | -0.4 | 13.7 | /
O=C(NNS(=O)(=O)c1ccc([N+](=O)[O-])cc1)c1ccc2ccccc2c1O | 1.0 | 5.2 | 17.4 | 30.9* | 2.3 | 30.3 | 20.5
CCOC(=O)CSc1nc(C(C)C)nc2sc(C)c(C)c12 | 2.6 | -12.3 | -10.5 | 3.0 | -1.1 | -4.5 | /
N#CC(=C=[N-])C1=C(C#N)C(c2ccccc2F)C([n+]2ccccc2)C(O)(C2CC2)N1 (configuration not stated) | 3.4 | -1.9 | 8.3 | 15.7 | -0.9 | 3.0 | /
CCc1ccc(OCC(=O)Nc2ccc(N3CCN(C(=O)c4ccccc4)CC3)cc2)cc1 | 0.3 | -5.5 | 1.2 | 58.3* | 3.2 | -3.0 | 6.5
COc1ccccc1CNC(=O)C1CC(c2cccc([N+](=O)[O-])c2)=NO1 (configuration not stated) | 0.5 | -1.9 | -1.7 | -0.1 | -0.3 | -2.6 | /
Nn1c(SCC(=O)NCc2ccccc2)nncc1=O | 11.4 | 4.4 | 1.6 | -4.1 | -0.3 | 1.6 | /
CC(C)=CCC/C(C)=C/C[C@]12C[C@H](C(=O)O)N(C(=O)OC(C)(C)C)[C@@H]1N(C(=O)OC(C)(C)C)c1ccccc12 | 6.2 | / | / | 50.6* | 1.2 | / | 40.3*
COc1ccc2[nH]c3c(c2c1)CCN1C(=O)C(CC(=O)NCc2ccco2)C[C@H](C(=O)N2CCCCC2)[C@@]31CCc1ccccc1 (some centres not stated) | -5.5 | 2.4 | -0.8 | -4.2 | 1.1 | 5.0 | /
